Usually Ki stands for a dissociation constant, usually derived from enzyme kinetics or from competition with a known ligand. In general, IC50 refers to the midpoint of a concentration-inhibition curve. A higher IC50 goes with lower potency.

Cytochrome P450 2D6, sequence (P10635 whole entry): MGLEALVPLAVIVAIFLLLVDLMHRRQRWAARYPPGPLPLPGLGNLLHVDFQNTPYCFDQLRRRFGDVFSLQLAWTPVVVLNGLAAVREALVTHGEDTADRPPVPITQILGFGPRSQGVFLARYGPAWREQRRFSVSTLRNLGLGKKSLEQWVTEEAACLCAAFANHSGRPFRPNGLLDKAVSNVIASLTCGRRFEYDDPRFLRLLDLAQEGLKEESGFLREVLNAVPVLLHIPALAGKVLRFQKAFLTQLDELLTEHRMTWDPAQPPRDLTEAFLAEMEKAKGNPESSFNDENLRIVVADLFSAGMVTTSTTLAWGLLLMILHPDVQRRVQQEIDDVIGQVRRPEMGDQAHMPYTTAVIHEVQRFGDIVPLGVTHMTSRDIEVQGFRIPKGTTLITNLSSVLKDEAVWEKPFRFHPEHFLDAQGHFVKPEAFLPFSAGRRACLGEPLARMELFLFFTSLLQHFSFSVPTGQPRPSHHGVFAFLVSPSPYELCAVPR

In one test the target is 5-hydroxytryptamine receptor 6 (Homo sapiens, UniProt P50406). Kind of test: Displacement of [3H]LSD form human recombinant 5HT6 receptor. The gist of the method: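 Membranes prepared from cells engineered to recombinantly express human 5-HT6 receptors; competitive radioligand binding with [3H]LSD; affinity reported as pKi (−log M).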
5-hydroxytryptamine receptor 6, sequence (P50406 whole entry): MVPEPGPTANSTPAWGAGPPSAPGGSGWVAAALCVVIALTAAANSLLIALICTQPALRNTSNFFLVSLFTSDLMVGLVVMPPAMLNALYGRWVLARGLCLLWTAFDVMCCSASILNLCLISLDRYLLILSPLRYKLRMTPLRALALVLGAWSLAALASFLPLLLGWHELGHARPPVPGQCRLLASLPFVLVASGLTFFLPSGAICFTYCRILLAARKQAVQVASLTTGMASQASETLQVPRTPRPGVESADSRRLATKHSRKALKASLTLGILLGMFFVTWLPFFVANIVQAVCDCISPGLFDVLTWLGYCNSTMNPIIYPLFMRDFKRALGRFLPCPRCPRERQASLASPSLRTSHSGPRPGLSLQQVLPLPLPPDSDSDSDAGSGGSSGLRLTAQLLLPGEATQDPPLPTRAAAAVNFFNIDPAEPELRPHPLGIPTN
Regarding `O=S(=O)(O)CCCNC[C@@H]1CCCc2cc(S(=O)(=O)c3cccc(F)c3)ccc21`, the inhibition constant Ki was 1.26 nM.
Take `O=C1CN=C(NC[C@@H]2CCCc3cc(S(=O)(=O)c4cccc(F)c4)ccc32)N1`: the Ki is 0.1 nM.
The same measure, in the same setting: to `CN(C)CC1CCCc2cc(S(=O)(=O)c3ccccc3)ccc21` (stereo unspecified) belongs 0.0631 nM; to `COCCNC[C@@H]1CCCc2cc(S(=O)(=O)c3cccc(F)c3)ccc21`, 0.251 nM; to `CNC[C@@H]1CCCc2cc(S(=O)(=O)c3cc[nH]c3)ccc21`, 0.158 nM.
As to `NC[C@@H]1CCCc2cc(S(=O)(=O)c3cccc(F)c3)ccc21`, the Ki was 0.0794 nM.
Consider `O=S(=O)(c1cccc(F)c1)c1ccc2c(c1)CCC[C@H]2CNS(=O)(=O)C(F)(F)F`, for which the inhibition constant (Ki) was 31.6 nM.
With `O=C(NC[C@@H]1CCCc2cc(S(=O)(=O)c3cccc(F)c3)ccc21)c1ncc[nH]1`, the inhibition constant Ki is 15.8 nM.
Regarding `O=S(=O)(c1cccc(F)c1)c1ccc2c(c1)CCC[C@H]2CN1CCCS1(=O)=O`, the Ki is 31.6 nM.
`CN(C[C@@H]1CCCc2cc(S(=O)(=O)c3cccc(F)c3)ccc21)C(N)=O`: the Ki is 39.8 nM.
For the molecule `COCC(=O)NC[C@@H]1CCCc2cc(S(=O)(=O)c3cccc(F)c3)ccc21`, the Ki is 0.794 nM.
Regarding `NC[C@@H]1CCCc2cc(S(=O)(=O)c3cn[nH]c3)ccc21`, the inhibition constant (Ki) is 2 nM.
On to `O=S(=O)(c1cccc(F)c1)c1ccc2c(c1)CCC[C@H]2CN1CC(O)C1`, for which the inhibitory constant (Ki) is 0.1 nM.
Take `CS(=O)(=O)c1cccc(S(=O)(=O)c2ccc3c(c2)CCC[C@H]3CN)c1`: the Ki is 3.98 nM.
With `Cn1ccc(S(=O)(=O)c2ccc3c(c2)CCC[C@H]3CN)c1`, the Ki is 7.94 nM.
Consider `O=C(NC[C@@H]1CCCc2cc(S(=O)(=O)c3cccc(F)c3)ccc21)[C@H]1CCCN1`, for which the inhibitory constant (Ki) is 0.631 nM.
As for `NC[C@@H]1CCCc2cc(S(=O)(=O)c3ccccc3)ccc21`, the Ki was 0.158 nM.
The same measure, in the same setting: under `N#Cc1cccc(S(=O)(=O)c2ccc3c(c2)CCC[C@H]3CN)c1` stands 0.501 nM.
Take `CNC(=O)NC[C@@H]1CCCc2cc(S(=O)(=O)c3cccc(F)c3)ccc21`: the Ki was 0.398 nM.
Regarding `O=C1CN(C[C@@H]2CCCc3cc(S(=O)(=O)c4cccc(F)c4)ccc32)CCN1`, the Ki was 6.31 nM.
On to `NC[C@@H]1CCCc2cc(S(=O)(=O)c3cccc(O)c3)ccc21`, for which the inhibitory constant (Ki) is 0.251 nM.
On the same count and under the same terms, to `CC(C)(C)C(=O)NC[C@@H]1CCCc2cc(S(=O)(=O)c3cccc(F)c3)ccc21` belongs 3.98 nM; to `O=S(=O)(c1ccccc1)c1ccc2c(c1)CCCC2CNc1ncccn1` (stereo unspecified), 25.1 nM; to `NC[C@@H]1CCCc2cc(S(=O)(=O)c3cc(F)cc4[nH]cnc34)ccc21`, 5.01 nM.
Same read-out and setting: to `NC[C@@H]1CCCc2cc(S(=O)(=O)c3cc[nH]c3)ccc21` belongs 0.316 nM; to `CN(C)C(=O)NC[C@@H]1CCCc2cc(S(=O)(=O)c3cccc(F)c3)ccc21`, 2.51 nM.
`N=C(N)NC(=O)C[C@@H]1CCCc2cc(S(=O)(=O)c3cccc(F)c3)ccc21`: the inhibition constant (Ki) is 0.631 nM.
Consider `NC(=O)NC[C@@H]1CCCc2cc(S(=O)(=O)c3cccc(F)c3)cc(F)c21`, for which the inhibition constant (Ki) is 0.2 nM.
For `O=S(=O)(c1cccc(F)c1)c1ccc2c(c1)CCC[C@H]2CNCCO`, the inhibitory constant (Ki) is 0.126 nM.
Regarding `NC(=O)CNC[C@@H]1CCCc2cc(S(=O)(=O)c3cccc(F)c3)ccc21`, the inhibitory constant (Ki) was 0.1 nM.
On the same count and under the same terms, to `CN(C)S(=O)(=O)NC[C@@H]1CCCc2cc(S(=O)(=O)c3cccc(F)c3)ccc21` belongs 2 nM.
With `CC(=O)N(C)C[C@@H]1CCCc2cc(S(=O)(=O)c3cccc(F)c3)ccc21`, the Ki was 1.58 nM.
`COc1cccc(S(=O)(=O)c2ccc3c(c2)CCC[C@H]3CN)c1`: the Ki was 0.398 nM.
Turning to `NS(=O)(=O)NC[C@@H]1CCCc2cc(S(=O)(=O)c3cccc(F)c3)ccc21`, the Ki was 0.126 nM.
Take `CN(C[C@@H]1CCCc2cc(S(=O)(=O)c3cccc(F)c3)ccc21)S(C)(=O)=O`: the Ki was 0.398 nM.
As to `NCC(=O)NC[C@@H]1CCCc2cc(S(=O)(=O)c3cccc(F)c3)ccc21`, the Ki was 0.316 nM.
On the same count and under the same terms, under `O=C(CO)NC[C@@H]1CCCc2cc(S(=O)(=O)c3cccc(F)c3)cc(F)c21` stands 0.251 nM; under `O=C(CO)NC[C@@H]1CCCc2cc(S(=O)(=O)c3cccc(F)c3)ccc21`, 0.1 nM.
As to `NC[C@@H]1CCCc2cc(S(=O)(=O)c3cncs3)ccc21`, the Ki was 0.794 nM.
As for `CNCC(=O)NC[C@@H]1CCCc2cc(S(=O)(=O)c3cccc(F)c3)ccc21`, the inhibition constant Ki was 0.158 nM.
Turning to `NC[C@@H]1CCCc2cc(S(=O)(=O)Cc3ccccc3)ccc21`, the Ki was 158 nM.
`CC(=O)NC[C@@H]1CCCc2cc(S(=O)(=O)c3cccc(F)c3)ccc21`: the Ki was 0.126 nM.
With `NC[C@@H]1CCCc2cc(S(=O)(=O)C3CCCCC3)ccc21`, the Ki was greater than 1000 nM.
In the case of `N=C(N)NCC1CCCc2cc(S(=O)(=O)c3ccccc3)ccc21` (stereo unspecified), the Ki is 0.158 nM.
`CS(=O)(=O)NC[C@@H]1CCCc2cc(S(=O)(=O)c3cccc(F)c3)ccc21`: the inhibitory constant (Ki) is 0.2 nM.
In the case of `CN(C[C@@H]1CCCc2cc(S(=O)(=O)c3cccc(F)c3)ccc21)S(N)(=O)=O`, the inhibition constant Ki is 3.98 nM.
For `CNCC1CCCc2cc(S(=O)(=O)c3ccccc3)ccc21` (stereo unspecified), the inhibition constant Ki is 0.316 nM.
As for `CNS(=O)(=O)NC[C@@H]1CCCc2cc(S(=O)(=O)c3cccc(F)c3)ccc21`, the Ki was 1 nM.
The same measure, in the same setting: under `NC(=O)NC[C@@H]1CCCc2cc(S(=O)(=O)c3cccc(F)c3)ccc21` [LANDIPIRDINE] stands 0.2 nM; under `CC(C)(O)C(=O)NC[C@@H]1CCCc2cc(S(=O)(=O)c3cccc(F)c3)ccc21`, 2 nM; under `CC(=N)NCC1CCCc2cc(S(=O)(=O)c3ccccc3)ccc21` (stereo unspecified), 0.631 nM.
For the molecule `NC[C@@H]1CCCc2cc(S(=O)(=O)c3c[nH]c4ccccc34)ccc21`, the inhibition constant (Ki) is 0.0501 nM.
As for `CNC(=O)CNC[C@@H]1CCCc2cc(S(=O)(=O)c3cccc(F)c3)ccc21`, the Ki was 1 nM.
`O=C(NC[C@@H]1CCCc2cc(S(=O)(=O)c3cccc(F)c3)ccc21)c1ccc[nH]1`: the Ki was 5.01 nM.
The same measure, in the same setting: under `O=S(=O)(c1cccc(F)c1)c1cc(F)c2c(c1)CCC[C@H]2CNCCO` stands 0.158 nM; under `CN(CC(N)=O)C[C@@H]1CCCc2cc(S(=O)(=O)c3cccc(F)c3)ccc21`, 1.26 nM.
With `CC(=O)NC[C@@H]1CCCc2cc(S(=O)(=O)c3ccccc3)cc(F)c21`, the Ki is 0.316 nM.
With `COC(=O)NC[C@@H]1CCCc2cc(S(=O)(=O)c3cccc(F)c3)ccc21`, the Ki was 1.58 nM.
With `CN(C)CC(=O)NC[C@@H]1CCCc2cc(S(=O)(=O)c3cccc(F)c3)ccc21`, the Ki was 0.398 nM.

Another test has as its target Cytochrome P450 2D6 (Homo sapiens, UniProt P10635). Description: Inhibition of CYP2D6. Format: ADME.
For `N=C(N)NCC1CCCc2cc(S(=O)(=O)c3ccccc3)ccc21` (stereo unspecified), the half-inhibitory concentration (IC50) was less than 50 nM.

Test system in the next test: not listed separately
Description: Inhibition of CYP450. Format: ADME.
The molecule `CC(=O)NC[C@@H]1CCCc2cc(S(=O)(=O)c3ccccc3)cc(F)c21` had an IC50 greater than 15000 nM.

(Values after ChEMBL document CHEMBL1155479, “Highly potent, non-basic 5-HT6 ligands. Site mutagenesis evidence for a second binding mode at 5-HT6 for antagonism” (Bioorg Med Chem Lett, 2010).)
